The record followed here is ChEMBL document CHEMBL1926514, “Pyridobenzothiazole derivatives as new chemotype targeting the HCV NS5B polymerase” (Bioorg Med Chem, 2012).

Molecules are shown by their SMILES. The source made the active and inactive calls. The calls are words filed in the database; no cut-off is given here. A value given as a limit tells only on which side of the number the result lay.

The nature of data set [1]: Cytotoxicity against human HuH5.2 cells after 72 hrs by MTS assay. It is filed as cell-based, Huh-5-2. The method in brief:
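Metabolic activity was read as absorbance at 498 nm, with OD converted to % of untreated controls. CC50 came from the dose–response curve as 50% reduction of metabolic activity.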
In general terms: Tetrazolium dyes change colour on reduction, which living cells bring about.

Data set [2] deals with Hepatitis C virus. Briefly: Antiviral activity against HCV genotype 1b infected in human HuH5.2 cells assessed as inhibition of […] after 72 hrs by luciferase reporter gene assay. It is filed as functional, organism-based, Hepacivirus hominis. To be noted: Huh-5-2, 72 h. The method in brief:
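Four-step 1-to-5 dilution series were tested for 72 h at 37 °C, 5% CO₂. Cells were washed with PBS and lysed 5 min at room temperature, and luciferase luminescence was read as % of untreated controls. EC50 and EC90 came from dose–response curves; at least three independent experiments.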

The subject of data set [3] is Hepatitis C virus. The experiment in a line: Inhibition of HCV genotype 1b recombinant NS5B Cdelta21 polymerase expressed in Escherichia coli assessed as [3H]UTP incorporation into RNA/RNA homopolymeric template (rA)40/(rU)20 after 40 mins by liquid scintillation counting. More on the design: species or system Hepatitis C virus subtype 1b. The method in brief: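 E. coli-expressed NS5BΔC21 (genotype 1b), purified on DEAE and heparin columns, was used at 25–50 nM. Buffer: 50 mM Tris–HCl pH 8.0, 1 mM DTT, 0.25 mg/mL BSA, 0.25 mM MnCl₂, with (rA)40/(rU)20 primer/template. Inhibitor was preincubated 5 min on ice with enzyme and RNA, then [³H]-UTP (37 Ci/mmol) was added for 40 min at 25 °C. Product was captured on DE-81 filters and counted by scintillation. IC50 is the mean of at least three experiments.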

Data set [4] deals with Hepatitis C virus. Briefly: Inhibition of HCV genotype 1b recombinant NS5B Cdelta21 polymerase expressed in Escherichia coli assessed as [3H]UTP incorporation into RNA/RNA homopolymeric template (rA)40/(rU)20 at 10 uM after 40 mins by liquid scintillation counting in presence of increase concentration of UTP. To be noted: Hepatitis C virus subtype 1b. The method in brief: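 NS5BΔC21 [³H]-UTP incorporation assay on (rA)40/(rU)20 at 25 °C for 40 min, with filter-binding scintillation read-out. Inhibition was measured at varying UTP concentrations; inhibitor was preincubated 5 min on ice with enzyme and RNA template.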

Data set [5] concerns Hepatitis C virus. Briefly: Inhibition of HCV genotype 1b recombinant NS5B Cdelta21 polymerase expressed in Escherichia coli assessed as [3H]UTP incorporation into RNA/RNA homopolymeric template (rA)40/(rU)20 at 10 uM after 40 mins by liquid scintillation counting in presence of increase concentration of RNA primer/template. To be noted: Hepatitis C virus subtype 1b. The method in brief: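 NS5BΔC21 [³H]-UTP incorporation assay on (rA)40/(rU)20 at 25 °C for 40 min, with DE-81 filter scintillation read-out. Inhibitor was held at a fixed subsaturating dose while the RNA primer/template was raised across two increasing doses; inhibitor was preincubated 5 min on ice with enzyme and RNA before UTP addition.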

On to `O=C(O)c1ccc(=O)n2c1sc1ccc(OC3CCCCC3)cc12`, for which the CC50 at 72 h in data set [1] is over 100 µM. The EC50 in the data set on Hepatitis C virus [2] was over 100 µM. For the same molecule, the IC50 in the data set with Hepatitis C virus [3] was over 40 µM.

Regarding `O=C(O)c1cc(C2CCCCC2)c(=O)n2c1sc1ccccc12`, in data set [1], the CC50 at 72 h is over 100 µM. In the data set on Hepatitis C virus [2], the EC50 was 53.5 µM. The IC50 in the data set on Hepatitis C virus [3] was over 40 µM.

`O=C(O)c1cc(C2CCCCC2)c(=O)n2c1sc1ccc(OC3CCCCC3)cc12` came in with a CC50 at 72 h in data set [1] of over 56.5 µM. For the same molecule, the EC50 with Hepatitis C virus [2] is over 56.5 µM. For the same molecule, in the data set with Hepatitis C virus [3], the IC50 turned out to be 23 µM. In addition, in the data set with Hepatitis C virus [4], the inhibition entry was “Active”. Besides, in the data set on Hepatitis C virus [5], the inhibition entry was “inactive”.

In data set [1], `O=C(O)c1cc(-c2ccccc2)c(=O)n2c1sc1ccc(OC3CCCCC3)cc12` came in with a CC50 at 72 h of over 100 µM. For the same molecule, the EC50 in the data set with Hepatitis C virus [2] was over 100 µM. Besides, the IC50 in the data set on Hepatitis C virus [3] was found to be 11 µM. Also, in the data set with Hepatitis C virus [4], the inhibition result is “Active”. For the same molecule, the inhibition result in the data set with Hepatitis C virus [5] is “inactive”.

On to `COc1ccc2c(c1)-n1c(c(C(=O)O)cc(-c3ccccc3)c1=O)S2(=O)=O`, for which the CC50 at 72 h in data set [1] is over 100 µM. The concentration for a half-maximal effect (EC50) in the data set with Hepatitis C virus [2] stood at 89.7 µM. For the same molecule, in the data set on Hepatitis C virus [3], the IC50 is over 40 µM.

Turning to `COc1ccc2sc3c(C(=O)O)cc(-c4ccccc4)c(=O)n3c2c1`, in data set [1], the CC50 at 72 h amounted to 51.8 µM. Also, the EC50 in the data set on Hepatitis C virus [2] came to 51.2 µM. In the data set with Hepatitis C virus [3], the IC50 is over 40 µM.

As to `O=C(O)c1cc(-c2ccccc2)c(=O)n2c1S(=O)(=O)c1ccc(F)cc1-2`, the CC50 at 72 h in data set [1] is over 100 µM. Moreover, the EC50 in the data set on Hepatitis C virus [2] came to 66 µM. The IC50 in the data set with Hepatitis C virus [3] is over 40 µM.

Molecule `O=C(O)c1cc(-c2ccccc2)c(=O)n2c1sc1ccc(F)cc12` registered a CC50 at 72 h in data set [1] of over 100 µM. In addition, the EC50 in the data set on Hepatitis C virus [2] was over 100 µM. The IC50 in the data set with Hepatitis C virus [3] is over 40 µM.

Turning to `O=C(O)C1=CC(=C(c2ccc(O)c(C(=O)O)c2)c2ccc(O)c(C(=O)O)c2)C=CC1=O` [AURINTRICARBOXYLIC ACID], the IC50 in the data set with Hepatitis C virus [3] worked out at 15 µM.

As for `CC(C)CCOc1ccc2sc3c(C(=O)O)cc(-c4ccccc4)c(=O)n3c2c1`, in data set [1], the midpoint of cytotoxicity, the CC50 at 72 h, lay at 55 µM. Also, in the data set with Hepatitis C virus [2], the EC50 was determined as 54 µM. Also, in the data set on Hepatitis C virus [3], the IC50 is over 40 µM.

Consider `CC(=O)c1cc(C(=O)O)c2sc3ccc(OC4CCCCC4)cc3n2c1=O`, for which the CC50 at 72 h in data set [1] was over 100 µM. Further, the EC50 in the data set on Hepatitis C virus [2] was over 100 µM. Also, the IC50 in the data set on Hepatitis C virus [3] was over 40 µM.

For the molecule `O=C(O)c1cc(-c2ccccc2)c(=O)n2c1S(=O)(=O)c1ccc(OC3CCCCC3)cc1-2`, in data set [1], the CC50 at 72 h was over 100 µM. In addition, in the data set with Hepatitis C virus [2], the EC50 turned out to be 55.8 µM. The IC50 in the data set on Hepatitis C virus [3] worked out at 19 µM. In the data set on Hepatitis C virus [4], the inhibition result was “Active”. In addition, the inhibition entry in the data set with Hepatitis C virus [5] was “inactive”.

In general, CC50 refers to the concentration at which the toxic effect on the cells reaches its halfway point. One may read the EC50 as the concentration giving half of the maximal effect. The term IC50 denotes the concentration that inhibits the measured activity by half.
